Source: PubChem (several laboratories)
The list is not random: actives were taken first. Their share in the collection is about 2.5%.
Rce1 inhib = yeast Rce1p protease inhibitors, primary screen, biochemical, fluorescence, cell-free homogeneous | actives 0.27% (n = 290,000) | calls only | yeast membranes, quenched prenylated peptide cleavage fluorescence | CAAX prenyl protease 2 (Saccharomyces cerevisiae (strain ATCC 204508 / S288c)), Q03530;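 active = fall in fluorescence gain of 50% or more versus controls, with final raw signal at or below 3038400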
Target sequence (Q03530 whole entry, looked up): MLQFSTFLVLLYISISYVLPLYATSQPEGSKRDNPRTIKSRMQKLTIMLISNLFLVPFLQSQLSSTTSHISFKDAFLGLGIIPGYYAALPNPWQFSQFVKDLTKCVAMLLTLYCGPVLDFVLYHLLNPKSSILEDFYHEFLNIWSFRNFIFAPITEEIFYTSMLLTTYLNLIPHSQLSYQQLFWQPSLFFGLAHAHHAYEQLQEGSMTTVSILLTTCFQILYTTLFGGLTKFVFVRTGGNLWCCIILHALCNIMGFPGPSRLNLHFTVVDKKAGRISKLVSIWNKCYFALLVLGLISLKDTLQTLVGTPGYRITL
MEKK2wt PB1 HTS = modulators of MEK5 binding to wildtype MEKK2, primary screen, biochemical, multiplex bead flow cytometry, Alexa488-MEK5 | AID 1531, 2009 | Alexa488-MEK5 binding to MEKK2 WT; actives lie on both sides | actives 1.1% (n = 290,000) | binding response (% of control), % at 10 µM; in the data active = binding response below about 67% or above about 130%
MEKK3 PB1 HTS = modulators of MEKK3-MEK5 PB1 binding, primary screen, biochemical, wildtype MEKK3, multiplex bead flow cytometry, Alexa488-MEK5; actives 1.4% (n = 290,000); bead-based flow cytometry, Alexa488-MEK5 binding to MEKK3; actives lie on both sides; 0 = blocked by unlabeled MEK5, 100 = vehicle; binding response (% of control), % at 10 µM;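 active = binding response more than 3 SD above or below the average of its plate-row segment, actives on both sides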;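 note: Alexa488 bead fluorescence after subtracting the streptavidin-only scavenger bead signal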
UCH37 DUB inh = inhibitors of human UCH37 deubiquitinase, primary screen, biochemical, Ub-AMC cleavage, fluorescence | Ubiquitin carboxyl-terminal hydrolase isozyme L5 (Homo sapiens), Q9Y5K5 | purified proteasome/UCH37 | inhibition, % (test concentration not listed) | actives 0.33% (n = 330,000) | AID 588478, 2011;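 active = mean inhibition over replicate wells above about 20%, limit read from the data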
Target sequence (Q9Y5K5 whole entry, looked up): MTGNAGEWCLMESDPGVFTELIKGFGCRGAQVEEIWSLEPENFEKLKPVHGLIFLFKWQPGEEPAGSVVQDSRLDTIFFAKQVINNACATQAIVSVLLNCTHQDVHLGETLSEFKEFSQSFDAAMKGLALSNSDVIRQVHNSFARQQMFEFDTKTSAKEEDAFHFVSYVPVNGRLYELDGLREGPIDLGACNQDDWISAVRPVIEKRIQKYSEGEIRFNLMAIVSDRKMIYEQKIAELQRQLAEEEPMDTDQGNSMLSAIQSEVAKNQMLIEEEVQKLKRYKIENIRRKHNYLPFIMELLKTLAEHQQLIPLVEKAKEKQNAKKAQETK
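assay system = human UCH37 enzyme supplied as purified proteasome complex | amount = proteasome at 0.15 nM in the dispensed enzyme solution | schedule = 30 min compound-proteasome preincubation then 25 min substrate reaction, room temperature | measured by = fluorescence, ex 355 nm, em 460 nm | benchmarks = no-proteasome wells (full inhibition) and compound-free wells (no inhibition)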
MEKK2 mut-MEK5 = MEK5 binding signal on mutant MEKK2 PB1, primary screen, biochemical, multiplex bead flow cytometry, Alexa488-MEK5. AID 1530, 2009. actives 0.35% (n = 290,000). Alexa488-MEK5 binding to MEKK2 mutant. percent response, % at 10 µM; in the data active = percent response above about 24%, passing the limit was not always enough
T cell HTS = modulators of CD8 T cell-vesicle binding, primary screen, mouse 2C CD8+ T cells, flow cytometry; response (vesicle binding), % at 7 µM; actives 0.068% (n = 330,000); 2C CD8+ T cell-vesicle binding; stronger effect = lower value;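 active = response, share of CD8 T cells binding vesicles, and their 90th percentile fluorescence all below set limits, cut at about 80% in these data, passing the limit was not always enough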;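 note: values below 100% mean blocked vesicle binding to the CD8+ T cells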
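System: murine 2C transgenic CD8+ T lymphocytes; also added: QL9-loaded Drosophila micro-vesicles; times: binding 1.5 h at 37 °C; measured by: flow cytometry, PE anti-B7-1 (FL2) versus Alexa647 anti-CD8 (FL8), PFA-fixed; control set: Peptide-free naked vesicles (low) and QL9 vesicles with 0.7% DMSO vehicle (high)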
MEKK2wt confirm = modulators of MEK5 binding to wildtype MEKK2, confirmation, biochemical, single concentration, multiplex bead flow cytometry | shares compounds with MEKK3 PB1 HTS | Alexa488-MEK5 binding to MEKK2 WT; actives lie on both sides | actives 2.4% (n = 5,900) | binding response (% of control), % at 10 µM | AID 1892, 2009; in the data active = binding response below about 16% or above about 210%; inactive = in between
MEKK2mut confirm = mutant MEKK2 PB1-MEK5 binding signal retest – biochemical, single concentration, multiplex bead flow cytometry, confirmation; Alexa488-MEK5 binding to MEKK2 mutant; actives 2% (n = 5,900); shares compounds with MEKK3 PB1 HTS; percent response, % at 10 µM; in the data active = percent response mostly above about 71%, no sharp cut-off; inactive = mostly below about 38%;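 note: higher means compound restores mutant binding toward wildtype level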
MEKK3-MEK5 inh = MEKK3 wild-type PB1 binding to MEK5, inhibitors, confirmation, biochemical, bead multiplex flow cytometry, single concentration, wildtype | shares compounds with MEKK3 PB1 HTS | Alexa488-MEK5 binding to MEKK3; stronger effect = lower value | binding response (% of control), % at 10 µM | actives 1.8% (n = 5,900) | AID 1894, 2009;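 active = binding response below 72% of control, or above a set upper limit, though filed actives all read lower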
A number is an active result; 0 = inactive; ? = inconclusive; - = no result shown; + = active, no number; [ ] = another dose, or the depositor's remark.

SMILES	Rce1 inhib	MEKK2wt PB1 HTS	MEKK3 PB1 HTS	UCH37 DUB inh	MEKK2 mut-MEK5	T cell HTS	MEKK2wt confirm	MEKK2mut confirm	MEKK3-MEK5 inh
O=C(NCC1CCCO1)C(c1cccs1)N(Cc1cccs1)C(=O)Cn1nnc(-c2cccs2)n1 (stereo not drawn)	-	-2.0	66[inhibitor]	0	0	0	0	0	0
O=C(NN=Cc1ccccn1)c1cccc(S(=O)(=O)Nc2ccccc2Cl)c1	-	-	-	0	-	-	-	-	-
CN(C)CCNC(=O)c1cc2c(s1)-c1ccc(Cl)cc1SC2	0	181	0	-	40	0	0	0	0
COC(=O)CC1C(=O)NCCN1C(=O)CSc1nnc(Nc2ccc(OC)cc2)s1 (stereo not drawn)	0	0	122	0	0	0	0	0	0
O=C(NN=Cc1ccnc2ccccc12)c1ccccc1O	-	-	-	0	-	-	-	-	-
CN(C)CCCN(C(=O)c1ccc(C(=O)c2ccccc2)cc1)c1nc2cc3c(cc2s1)OCCO3	0	166	0	0	27	0	0	0	0
Cc1csc(NC(=O)CCn2c(=O)sc3ccccc32)n1	0	0	70.0[inhibitor]	0	0	0	0	0	0
O=C(NN=Cc1ccco1)c1ccn[nH]1	-	-	-	0	-	-	-	-	-
N#Cc1nc(-c2ccccc2)oc1NCCN1CCCCC1	?	3.0[inhibitor]	2.0[inhibitor]	0	0	0	0	0	0
Cc1ccc(C2=NN(S(C)(=O)=O)C(c3ccc4nccnc4c3)C2)cc1 (stereo not drawn)	0	3.0[inhibitor]	0	0	0	0	0	0	0
O=C(C=NO)NCc1ccncc1	-	-	-	0	-	-	-	-	-
CCOc1cc(N2CCOCC2)c(OCC)cc1NC(=O)c1ccc(OCc2c(C)noc2C)c(OC)c1	0	0	131	0	0	0	0	0	0
NC(=NOC(=O)CCC1CCCCC1)c1cccc([N+](=O)[O-])c1	-	-	-	0	-	-	-	-	-
COC(=O)c1ccc(C=NNC(=O)CC(=O)NCc2cccnc2)cc1	-	-	-	0	-	-	-	-	-
CNC(=S)N1CCn2cccc2C1c1cc(OC)c(OC)c(OC)c1 (stereo not drawn)	0	0	57[inhibitor]	0	0	0	0	0	0
CS(=O)(=O)N1CCN(c2ccccc2NC(=O)c2ccc(-c3ccc(Cl)cc3Cl)o2)CC1	0	0	0	0	0	0	-	-	-
CC(C)(C)c1ccc(S(=O)(=O)n2c(CN3CCOCC3)nc3ccccc32)cc1	0	0	125	0	0	0	0	0	0
Cc1ccc(-c2nc(C(=O)NCCCN3CCOCC3)cc3c2[nH]c2ccccc23)cc1	0	142.0	0	0	0	0	0	0	0
CCc1ccc(C2=NN(S(C)(=O)=O)C(c3cccs3)C2)cc1 (stereo not drawn)	0	-	12.0[inhibitor]	0	-	0	0	0	0
C=CCNC(=O)c1ccncc1	0	0	0	0	0	0	-	-	-
Nc1nc(-c2c[nH]c3ccccc23)cs1	0	-7.0[inhibitor]	0	0	69	0	0	0	0
CCN(CC)CCNC(=S)Nc1ccc2nc(N3CCN(C)CC3)cc(C)c2c1	0	0	0	0	0	0	-	-	-
CCN(CC)c1ccc(C=NN2CCN(Cc3cccc4ccccc34)CC2)c(O)c1	-	-	-	0	-	-	-	-	-
COC(=O)NCC(c1cccnc1)N1CCOCC1 (stereo not drawn)	0	0	0	0	0	0	-	-	-
CC(=O)NC(=NOCc1ccccc1Cl)c1nonc1NC(C)=O	-	-	-	0	-	-	-	-	-
SMILES	Rce1 inhib	MEKK2wt PB1 HTS	MEKK3 PB1 HTS	UCH37 DUB inh	MEKK2 mut-MEK5	T cell HTS	MEKK2wt confirm	MEKK2mut confirm	MEKK3-MEK5 inh
CCCOc1ccc(/C=N/NC(=O)CSCc2ccc([N+](=O)[O-])cc2)cc1OCC	0	0	135.0	-	0	0	0	0	0
O=C(NN=Cc1cccnc1)c1ccc(Br)s1	-	-	-	0	-	-	-	-	-
O=C(CCOc1ccccc1)Nc1ccnn1C1CCN(Cc2ccc(O)cc2)CC1	-	148	0	0	0	0	0	0	0
CCOc1ccc(OCC(=O)OCc2cc(=O)n3cc(Br)ccc3n2)cc1	-	-	-	0	-	0	-	-	-
Cc1ccc(C=NNC(=S)NC2CCS(=O)(=O)C2)cc1 (stereo not drawn)	-	-	-	0	-	-	-	-	-
Clc1ccc(NN=Cc2ccncc2)cc1Cl	-	-	-	0	-	-	-	-	-
CSc1cccc(NC(=S)N(CCCN2CCCC2)Cc2cccn2Cc2ccc(Cl)cc2)c1	0	270	0	0	94	0	245	77	0
O=C(Nc1nc2ccccc2[nH]1)c1ccccc1	0	21.0[inhibitor]	13.0[inhibitor]	0	0	0	0	0	0
O=C(Cn1cccc1C(=O)c1ccccc1)NCCCN1CCOCC1	0	0	0	0	0	0	-	-	-
CC(C)(C)c1ccc(C=NNc2cccc(C(=O)O)c2)cc1	-	-	-	0	-	-	-	-	-
OC(CNCCc1ccc(C(F)(F)F)cc1)COC(c1ccccc1)c1ccccc1 (stereo not drawn)	0	191	0	0	46	0	0	0	0
Cc1ccc(-c2nnnn2-c2ccc(C)cc2)cc1	0	1.0[inhibitor]	2.0[inhibitor]	0	0	0	0	0	0
Cc1[nH]n(-c2ccccc2)c(=O)c1C=NCc1ccncc1	0	0	0	0	0	0	-	-	-
CCCCCCCCSc1nnc2[nH]c(=O)cc(N)n12	0	0	0	0	0	0	-	-	-
COC(=O)CN(C#N)c1nc(C)cc(C)n1	0	0	133	0	0	0	0	0	0
